# Shown are actives, neighbours in structure and some others; about 2.3% of the full set was active somewhere.
# TRPC4 potent: allosteric potentiators of mouse TRPC4 channel. Q9QUQ5. HEK293 TRPC4beta/mu-opioid, DAMGO EC20, Fluo-4 Ca2+ flux; hits give high values. B-score at 10 µM. actives 0.42% (n = 310,000);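 active = B-score of calcium response area above 5 SD of library B-scores, with initial fluorescence ratio within 5 SD of library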;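 also: B-score of integrated fluorescence ratio over time as area under calcium response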
# Target sequence (Q9QUQ5 whole entry, looked up): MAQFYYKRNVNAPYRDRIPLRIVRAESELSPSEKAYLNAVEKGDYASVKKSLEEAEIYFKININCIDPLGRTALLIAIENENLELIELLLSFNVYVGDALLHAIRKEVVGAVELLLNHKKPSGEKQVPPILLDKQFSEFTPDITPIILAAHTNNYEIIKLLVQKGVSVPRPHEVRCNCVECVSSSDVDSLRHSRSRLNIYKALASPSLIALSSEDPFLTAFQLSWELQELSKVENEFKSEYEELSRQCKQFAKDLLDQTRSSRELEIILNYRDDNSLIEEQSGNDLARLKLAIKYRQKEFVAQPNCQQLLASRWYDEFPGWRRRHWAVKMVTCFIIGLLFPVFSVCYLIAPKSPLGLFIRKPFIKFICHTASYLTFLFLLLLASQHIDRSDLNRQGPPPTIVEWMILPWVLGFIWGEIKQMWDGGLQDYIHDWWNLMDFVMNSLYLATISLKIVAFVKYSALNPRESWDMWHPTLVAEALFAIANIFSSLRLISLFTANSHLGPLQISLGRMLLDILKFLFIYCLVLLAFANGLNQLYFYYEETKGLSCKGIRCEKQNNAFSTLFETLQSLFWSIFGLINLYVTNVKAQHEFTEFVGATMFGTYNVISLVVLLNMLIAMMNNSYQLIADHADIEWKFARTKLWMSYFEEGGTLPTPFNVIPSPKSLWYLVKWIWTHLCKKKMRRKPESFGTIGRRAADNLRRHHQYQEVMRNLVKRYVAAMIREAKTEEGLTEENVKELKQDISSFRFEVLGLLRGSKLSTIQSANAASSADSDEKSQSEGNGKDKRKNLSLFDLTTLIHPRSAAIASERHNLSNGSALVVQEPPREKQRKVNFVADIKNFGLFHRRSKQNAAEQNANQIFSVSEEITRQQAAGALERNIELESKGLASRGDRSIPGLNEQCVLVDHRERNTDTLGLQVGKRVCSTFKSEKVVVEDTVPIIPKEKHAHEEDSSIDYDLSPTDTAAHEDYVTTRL
# TRPC6 inhibitor: blocks the mouse TRPC6 cation channel | B-score at 10 µM | AID 2553 | HEK293-TRPC6, membrane potential dye, ACh-evoked depolarization; hits give low values | actives 1.1% (n = 310,000);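 active = B-score under library mean minus 3 SD, initial fluorescence not abnormally high, positive integrated signal ratio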;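 also: B-score derived from integrated fluorescence ratio over the kinetic read; more negative B-score means stronger inhibition of depolarization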
# TRPC4 act: opens the mouse TRPC4 cation channel. HEK293 TRPC4beta/mu-opioid, Fluo4 calcium fluorescence; hits give high values. actives 0.49% (n = 310,000). Q9QUQ5. B-score at 10 µM. AID 2237;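 active = B-score above 5 SD of library B-scores, and initial fluorescence ratio not above library mean plus 5 SD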;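 also: positive B-score marks a calcium rise read as TRPC4 activation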
#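 System: HEK293 cells stably co-expressing mouse TRPC4beta and mu-opioid receptor; Schedule: Fluo4 dye loading 45 min at room temperature, 110 s recording; Detection: Fluo4 fluorescence, kinetic; Evaluation: B-scored integrated calcium fluorescence ratio; Controls: buffer (low) and maximal DAMGO (high).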
# TRPC6 act: mouse TRPC6 channel activation; Q61143; HEK293-TRPC6 membrane potential dye fluorescence; hits give high values; B-score at 10 µM; actives 0.13% (n = 310,000); AID 2550;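 active = B-score of the integrated fluorescence ratio above library mean plus 3 SD, and starting fluorescence ratio within library mean plus 5 SD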;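 also: higher score means more depolarization so channel activation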
# TRPC4 block: blocks the mouse TRPC4 cation channel; Q9QUQ5; HEK293 TRPC4beta/mu-opioid, DAMGO-evoked Fluo4 calcium flux; hits give low values; B-score at 10 µM; actives 0.39% (n = 300,000); AID 2247;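 active = B-score over 3 SD under the library average, no early fluorescence shift, positive overall ratio signal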
#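 Assay system: TRPC4beta/mu-opioid receptor HEK293 cell line; compound dosing: single concentration per test compound; detection: Fluo4 Ca2+ flux fluorescence; evaluation: per-well B score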
# TRPC4 spec 2: second check of whether TRPC6 inhibitors also affect mouse TRPC4; shares compounds with TRPC6 inhibitor; HEK293 TRPC4/MOR, membrane potential dye fluorescence; channel activated by saturating DAMGO dose; inhibition, % at 10 µM; actives 42% (n = 920); AID 2776;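 active = compounds whose fluorescence signal differed from control wells by over 3 SD, either direction, in both duplicate plates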
# TRPC4 spec: tests whether TRPC6 inhibitors also affect mouse TRPC4; activity change, negative = inhibition, % at 10 µM; shares compounds with TRPC6 inhibitor; actives 61% (n = 920); HEK293 TRPC4/mu-opioid, membrane potential fluorescence;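 active = rise or fall in signal beyond 3 SD of buffer-only wells in both replicate plates, either sign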;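 also: integrated kinetic ratio of fluorescence range over baseline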
# HEK293 MPD ctr 2-1: parental HEK293 nonspecific activity of TRPC6 inhibitors, second screen. AID 2779. parental HEK293 membrane potential dye fluorescence; maximal acetylcholine challenge after compound addition. signal change vs control, % at 10 µM. actives 31% (n = 920). shares compounds with TRPC6 inhibitor;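 active = membrane potential signal moving either way by over 3 SD of the maximum-effect control, in both duplicate plates, meaning non-specific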
# HEK293 MPD ctr-1: parental HEK293 nonspecific activity of TRPC6 inhibitors. shares compounds with TRPC6 inhibitor. parental HEK293 membrane potential dye fluorescence. membrane potential signal change, % at 10 µM. actives 60% (n = 920);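 active = membrane potential signal shifting up or down by more than 3 SD of buffer-only wells, on both duplicate plates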
# HEK293 MPD ctr-2: parental HEK293 nonspecific activity of TRPC6 modulators | shares compounds with TRPC6 inhibitor | actives 51% (n = 2,400) | membrane potential signal change, % at 10 µM | membrane potential dye fluorescence;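 active = membrane potential signal moves up or down beyond 5 SD from buffer-only wells, on both duplicate plates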
# HEK293 MPD ctr 2-2: second counter-screen for TRPC6 modulators: effect in parental HEK293 cells; shares compounds with TRPC6 inhibitor; membrane potential dye fluorescence; after compound, maximal acetylcholine stimulation; actives 14% (n = 2,400); inhibition, % at 10 µM;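 active = membrane potential signal drops by more than 5 SD from the mean control signal, in both duplicate plates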;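 also: plate controls were acetylcholine ECmax control wells for no effect and buffer only wells for full effect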
# TRPC4/MOR mod: mouse TRPC4 off-target activity of TRPC6 modulators | shares compounds with TRPC6 inhibitor | HEK293 TRPC4/mu-opioid, membrane potential fluorescence | percent change from control (negative = decrease, positive = increase), % at 10 µM | actives 69% (n = 2,400);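 active = membrane potential signal moved up or down beyond 5 SD of buffer control wells, in both duplicate plates, actives on both sides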;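 also: plate controls were assay buffer wells for no effect and DAMGO maximal-effect wells for full effect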
# TRPC4/MOR inh 2: mouse TRPC4 off-target activity of TRPC6 modulators, second screen; shares compounds with TRPC6 inhibitor; actives 55% (n = 2,400); inhibition, % at 10 µM; AID 488928; HEK293 TRPC4/mu-opioid, membrane potential dye fluorescence; stimulated with maximal-effect DAMGO;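 active = drop in membrane potential signal beyond 5 SD of the control wells in both duplicate plates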;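 also: TRPC4 counter screen for TRPC6 hits run under conditions tuned for TRPC6 not TRPC4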
# TRPC6 block conf: confirmation of mouse TRPC6 inhibitors | HEK293-TRPC6, membrane potential dye, ACh-evoked depolarization | inhibition, % at 10 µM | AID 488960 | actives 43% (n = 3,300) | shares compounds with TRPC6 inhibitor;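 active = fluorescence ratio falls more than 5 SD below the full-stimulation control mean, in both duplicate runs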;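 also: integrated fluorescence ratio of peak minus minimum over baseline after agonist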
# TRPC6 act conf: mouse TRPC6 activator confirmation; AID 488961; HEK293-TRPC6 membrane potential dye fluorescence, FDSS; shares compounds with TRPC6 inhibitor; activation, % at 10 µM; actives 11% (n = 2,800);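 active = ratio signal rise beyond 5 SD above unstimulated control wells' mean, seen in both duplicate runs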;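 also: plate controls were buffer EC0 wells for no effect and acetylcholine ECmax response for full effect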
# * = called active by the depositor; i = inactive; · = not tested or not shown; + = active, no number.
SMILES,TRPC4 potent,TRPC6 inhibitor,TRPC4 act,TRPC6 act,TRPC4 block,HEK293 MPD ctr-2,HEK293 MPD ctr 2-2,TRPC4/MOR mod,TRPC4/MOR inh 2,TRPC6 block conf,TRPC6 act conf,others
COc1ccc(NC(=S)N(CCCOC(C)C)C2CCN(C(C)=O)CC2)cc1Cl,i,i,i,i,i,·,·,·,·,·,·,
Cc1cccc(-n2cnc(C(=O)NC3CCCCCC3)c2)n1,i,-6*,i,i,i,i,i,9.0%*,i,i,i,
Cc1ccc(C(=O)OCCc2sc[n+](Cc3ccccc3)c2C)cc1,i,-9.4*,i,i,i,·,·,·,·,80%*,i,TRPC4 spec 2=i;TRPC4 spec=-12%*;HEK293 MPD ctr 2-1=31%*;HEK293 MPD ctr-1=-170%*
Cc1cc(OCC(=O)N2CCCC2)ccc1Cl,i,i,i,i,i,·,·,·,·,·,·,
CN1CCc2c(sc3nc(SCC(=O)N4CCOCC4)n(-c4ccc(Cl)cc4)c(=O)c23)C1,i,i,i,i,i,·,·,·,·,·,·,
CC[n+]1ccc2cc(OC)c(OC)cc2c1Cc1ccc(OC)c(OC)c1,i,-6.4*,i,i,i,-232%*,i,-40%*,i,i,i,
COCCN(C(=O)CSc1nnc(-c2cccs2)n1N)c1c(N)n(Cc2ccccc2)c(=O)[nH]c1=O,i,i,i,i,i,·,·,·,·,·,·,
Cc1ccc2cc(C=C(C#N)C#N)c(N3CCCCC3)nc2c1,i,-7.1*,i,i,i,·,·,·,·,i,i,TRPC4 spec 2=i;TRPC4 spec=i;HEK293 MPD ctr 2-1=i;HEK293 MPD ctr-1=i
COCCCn1c(=N)c(C(N)=S)cc2c(=O)n3cccc(C)c3nc21,i,-6.3*,i,i,i,i,i,i,i,i,i,
CCOCCCNC(=O)CN1C(=O)NC(Cc2c[nH]c3ccccc23)C1=O (stereo not given),i,i,i,i,i,·,·,·,·,·,·,
Cc1ccc(-c2nc3ncccn3c2Nc2ccccc2C)o1,i,-5.8*,i,i,i,-115%*,i,-18%*,68%*,i,i,
COc1cccc(N(CC(=O)NCC2CCCO2)C(=O)CCC(=O)Nc2nccs2)c1 (stereo not given),i,i,i,i,i,·,·,·,·,·,·,
C=CCn1c(SCC(=O)c2c(N)n(C)c(=O)n(C)c2=O)nnc1-c1ccccc1F,i,i,i,i,i,·,·,·,·,·,·,
CCOC(=O)C1CCN(Cc2cnc(Oc3ccc(C(C)(C)C)cc3)s2)CC1,i,-6.5*,i,12*,i,i,i,8.5%*,i,52%*,83%*,
Cc1cccc(-c2n[nH]c(=S)n2Cc2ccccc2)c1,i,i,i,i,i,·,·,·,·,·,·,
Cc1ccc(C(O)(CCN2CCCCC2)c2ccccc2)cc1 (stereo not given),i,-7.1*,i,i,i,·,·,·,·,62%*,·,TRPC4 spec 2=i;TRPC4 spec=14%*;HEK293 MPD ctr 2-1=i;HEK293 MPD ctr-1=13%*
C=CCn1cc(C(=O)N2CCN(c3ccccc3)CC2)c(=O)c2cc(S(=O)(=O)N3CCCC3)ccc21,i,i,i,i,i,·,·,·,·,·,·,
COc1cc(OC)c2nc(C)c3c(c2c1)N(c1ccc(O)cc1)CC3,i,-7.2*,i,i,i,-174%*,101%*,-18%*,42%*,i,i,
COc1ccc2cc(C(=O)/C=C/c3cc(OC)c(O)c(OC)c3)ccc2c1,i,i,i,i,i,·,·,·,·,·,·,
O=C(NC(=S)N1CCCCC1)C12CC3CC(CC(C3)C1)C2,i,i,i,i,i,·,·,·,·,·,·,
C=CCNC(=O)N1CCc2[nH]c3ccc(F)cc3c2C1,i,-6.2*,i,i,i,240%*,i,18%*,i,82%*,·,
O=C(CCC1CCCCC1)Nc1ccc(C(=O)c2ccncc2)cc1,i,i,i,i,i,·,·,·,·,·,·,
CC(C)c1c(C(=O)N/N=C/c2ccccc2OCc2c(F)cccc2Cl)nnn1-c1nonc1N,i,i,i,i,i,·,·,·,·,·,·,
Cc1nc2c(o1)CCc1ccccc1C2N1CCN(C)CC1 (stereo not given),i,-9.4*,i,i,i,·,·,·,·,74%*,·,TRPC4 spec 2=i;TRPC4 spec=8.0%*;HEK293 MPD ctr 2-1=-14%*;HEK293 MPD ctr-1=11%*
Cc1ccc(Nc2c(-c3ccc(N4CCOCC4)cc3)nc3ncccn23)c(C)c1,i,-6.1*,i,i,i,-143%*,62%*,-29%*,96%*,84%*,i,
O=C(Nc1ccccc1C(=O)Nc1nnc(C(F)(F)F)s1)c1ccccc1,i,-7*,i,i,i,·,·,·,·,84%*,i,TRPC4 spec 2=i;TRPC4 spec=16%*;HEK293 MPD ctr 2-1=i;HEK293 MPD ctr-1=11%*
O=c1cc(-c2ccccc2)[nH]n1-c1ccc([N+](=O)[O-])cc1,i,-7.9*,i,i,i,·,·,·,·,66%*,i,TRPC4 spec 2=i;TRPC4 spec=12%*;HEK293 MPD ctr 2-1=i;HEK293 MPD ctr-1=5.7%*
Cc1[nH]nc(-c2ccc(O)cc2O)c1-c1ccc(Cl)cc1,i,-5.8*,i,i,-7*,-79%*,i,-22%*,80%*,i,i,
CCOc1ccc(C(=O)NCC(C)C)cc1,i,i,i,i,i,·,·,·,·,·,·,
COC(=O)CSc1nc2sc3c(c2c(=O)n1C1CCCCC1)CCN(C)C3,i,-9.4*,i,i,i,·,·,·,·,i,i,TRPC4 spec 2=78%*;TRPC4 spec=i;HEK293 MPD ctr 2-1=i;HEK293 MPD ctr-1=-212%*
